Reference: article PMC12130796 (Clinical Cancer Research, 2025)
Read-outs that look alike come from different tables or passages of the source.

Tests used:
patients with AOGCT = details: case report, one patient with AOGCT, cited from earlier work
CYP2C8 = details: cited from earlier work
AOGCT KGN cells = details: read-out: EC50, inhibition of proliferation; KGN cells in vitro; cited from earlier work
[1] = cited from earlier work
[2] = Plasma pharmacokinetics of paclitaxel and metabolites; type: in vivo, human
[3] = Plasma pharmacokinetics of nilotinib in the combination; type: in vivo; details: human, oral, Mean nilotinib AUC(0–24hours)
OATP1B2 = details: via inhibition of OATP1B2 in dorsal root ganglia cells; cited from earlier work
E-cadherin, vimentin = assay: EMT immunofluorescence assay in tumor biopsies, log10; type: in vivo, human; details: single-agent paclitaxel, C1D2 biopsies
[4] = tested on: serine 10-phosphorylated histone H3 (pHH3); assay: pHH3 quantitative immunofluorescence; type: in vivo, human; details: C1D2 biopsies (after paclitaxel alone) relative to baseline, P = 0.0031
Outline: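 Adult patients with solid tumours received IV test taxane on days 1, 8 and 15 of 28-day cycles, with oral kinase inhibitor started C1D3 during dose expansion. 18-gauge core biopsies were taken at baseline, C1D2 and C1D28, snap-frozen, thawed in neutral buffered formalin, paraffin-embedded and cut at 5 micron for quantitative IFA. Per-patient means were compared by unpaired t test assuming unequal variances.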

[5] = tested on: patients with relapsed ovarian sex cord–stromal tumors; details: weekly paclitaxel monotherapy, phase 2 arm, 32 patients (84% AOGCT); cited from earlier work

Cc1ccc(NC(=O)c2ccc(CN3CCN(C)CC3)cc2)cc1Nc1nccc(-c2cccnc2)n1 [Imatinib]
Duration of stable disease (patients with AOGCT; ref 36): over 16 months | Duration of stable disease (patients with AOGCT; ref 37): 12 months

Cc1cn(-c2cc(NC(=O)c3ccc(C)c(Nc4nccc(-c5cccnc5)n4)c3)cc(C(F)(F)F)c2)cn1 [nilotinib]
Effect on CYP2C8-mediated 6α-hydroxypaclitaxel formation (CYP2C8): inhibits | EC50 (AOGCT KGN cells): 13.1 µM | Published mean AUC(0–24hours) ([1]; nilotinib monotherapy): 3,848 ± 1,116 μmol/L × minutes | Cmax ([1]; read-out: Clinical Cmax, 300 mg twice-daily dosing): ~2000 nM | Effect of nilotinib coadministration on plasma paclitaxel exposures ([2]; day 8 vs day 1, DL2 vs DL3): does not modulate plasma paclitaxel exposures | AUC(0-t) ([3]; day 8, DL2 (300 mg nilotinib twice daily, 80 mg/m^2 paclitaxel)): 51.2 µM·h | AUC(0-t) ([3]; day 8, DL3 (400 mg nilotinib twice daily, 80 mg/m^2 paclitaxel)): 90.4 µM·h | Effect on paclitaxel-induced peripheral neuropathy (OATP1B2): attenuates paclitaxel-induced peripheral neuropathy

CC(=O)O[C@H]1C(=O)[C@@]2(C)[C@H]([C@H](OC(=O)c3ccccc3)[C@]3(O)C[C@H](OC(=O)[C@H](O)[C@@H](NC(=O)c4ccccc4)c4ccccc4)C(C)=C1C3(C)C)[C@]1(OC(C)=O)CO[C@@H]1C[C@@H]2O [paclitaxel]
Change in tumor EMT phenotype (E-cadherin, vimentin): no obvious biologically relevant changes in EMT phenotype | Dose proportionality of plasma concentrations ([2]; across the two doses tested (60 and 80 mg/m^2)): dose-proportional | Change in mitotic arrest marker pHH3 [4]: significant increase | Progression-free survival [5]: 14.7 months
